Assay results from ChEMBL document CHEMBL1133013, “Structure-activity relationships and pharmacokinetic analysis for a series of potent, systemically available biphenylsulfonamide matrix metalloproteinase inhibitors” (J Med Chem, 2000).

Tests used:
[1] = target: Stromelysin-1 (Homo sapiens, UniProt P08254); assay: In vitro inhibition of recombinant human matrix metalloprotease-3 (MMP-3)
[2] = target: T1, Interstitial collagenase (Homo sapiens, UniProt P03956); assay: In vitro inhibition of human recombinant matrix metalloprotease-1 (MMP-1)
T1 sequence (P03956 whole entry): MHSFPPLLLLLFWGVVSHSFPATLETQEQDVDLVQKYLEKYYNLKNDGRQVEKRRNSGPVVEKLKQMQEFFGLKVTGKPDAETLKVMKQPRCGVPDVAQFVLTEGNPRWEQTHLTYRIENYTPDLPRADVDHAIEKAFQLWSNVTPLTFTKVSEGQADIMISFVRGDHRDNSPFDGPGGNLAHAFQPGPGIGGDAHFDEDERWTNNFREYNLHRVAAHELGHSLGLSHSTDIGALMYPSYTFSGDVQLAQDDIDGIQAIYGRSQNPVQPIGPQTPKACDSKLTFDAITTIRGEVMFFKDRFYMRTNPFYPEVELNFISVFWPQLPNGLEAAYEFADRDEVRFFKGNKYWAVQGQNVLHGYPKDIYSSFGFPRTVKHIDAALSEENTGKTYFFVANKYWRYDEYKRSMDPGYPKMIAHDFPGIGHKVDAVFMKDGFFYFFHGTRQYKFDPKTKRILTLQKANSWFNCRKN

[3] = target: Matrix metalloproteinase-9 (Homo sapiens, UniProt P14780); assay: In vitro inhibition of matrix metalloprotease-9 (MMP-9)
[4] = target: Collagenase 3 (Homo sapiens, UniProt P45452)
[5] = Pharmacokinetic parameters in rats following a single 5 mg/kg oral cassette gavage dose; format: ADME, organism-based; design: dose 5 mg/kg, route oral; details: rat, in vivo, read-out: AUC 0-infinity
How it was run: (§1)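 Cassette of 5–7 compounds given together as one oral gavage, 5 mg/kg per compound, methyl cellulose suspension, 3 fasted male Wistar rats (80-90 days old). Heparinized plasma taken by jugular cannula predose to 48 h. LC-MS/MS with LLOQ 10 ng/mL. Noncompartmental analysis of individual rats: Cmax/tmax as observed, t1/2 = 0.693/λz, trapezoidal AUC(0-tldc) extrapolated to infinity.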

[6] = Concentration in rat plasma 24 hours after single 5 mg/kg oral cassette gavage dose; format: ADME, organism-based; design: dose 5 mg/kg, route oral; details: read-out: C24
[7] = Half life (t1/2) in rats following a single 5 mg/kg oral cassette gavage dose; format: ADME, organism-based; design: dose 5 mg/kg, route oral; details: rat, in vivo; how it was run: as §1
[8] = AUC in rats following a single 5 mg/kg oral cassette gavage dose; format: ADME, organism-based; design: dose 5 mg/kg, route oral; details: rat, plasma, read-out: AUC 0-tldc; how it was run: as §1
[9] = target: 72 kDa type IV collagenase (Homo sapiens, UniProt P08253); assay: In vitro inhibition of matrix metalloprotease-2 (MMP-2)
[10] = Time to maximal concentration (tmax) in rats following a single 5 mg/kg oral cassette gavage dose; format: ADME, organism-based; design: dose 5 mg/kg, route oral; details: rat, in vivo; how it was run: as §1
[11] = Cmax in rat plasma after single 5 mg/kg oral cassette gavage dose; format: ADME, organism-based; design: dose 5 mg/kg, route oral; how it was run: as §1
[12] = target: T2, Matrilysin (Homo sapiens, UniProt P09237); assay: In vitro inhibition of matrix metalloprotease-7 (MMP-7)
T2 sequence (P09237 whole entry): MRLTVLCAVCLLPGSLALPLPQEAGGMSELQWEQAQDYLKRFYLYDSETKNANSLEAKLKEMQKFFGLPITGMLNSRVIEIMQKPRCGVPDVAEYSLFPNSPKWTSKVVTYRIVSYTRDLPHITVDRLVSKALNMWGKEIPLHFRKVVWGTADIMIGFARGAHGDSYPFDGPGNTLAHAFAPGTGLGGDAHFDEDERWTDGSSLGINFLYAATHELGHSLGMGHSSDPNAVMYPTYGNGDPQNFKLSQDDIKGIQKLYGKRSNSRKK

Chain of 72 kDa type IV collagenase (P08253 whole entry): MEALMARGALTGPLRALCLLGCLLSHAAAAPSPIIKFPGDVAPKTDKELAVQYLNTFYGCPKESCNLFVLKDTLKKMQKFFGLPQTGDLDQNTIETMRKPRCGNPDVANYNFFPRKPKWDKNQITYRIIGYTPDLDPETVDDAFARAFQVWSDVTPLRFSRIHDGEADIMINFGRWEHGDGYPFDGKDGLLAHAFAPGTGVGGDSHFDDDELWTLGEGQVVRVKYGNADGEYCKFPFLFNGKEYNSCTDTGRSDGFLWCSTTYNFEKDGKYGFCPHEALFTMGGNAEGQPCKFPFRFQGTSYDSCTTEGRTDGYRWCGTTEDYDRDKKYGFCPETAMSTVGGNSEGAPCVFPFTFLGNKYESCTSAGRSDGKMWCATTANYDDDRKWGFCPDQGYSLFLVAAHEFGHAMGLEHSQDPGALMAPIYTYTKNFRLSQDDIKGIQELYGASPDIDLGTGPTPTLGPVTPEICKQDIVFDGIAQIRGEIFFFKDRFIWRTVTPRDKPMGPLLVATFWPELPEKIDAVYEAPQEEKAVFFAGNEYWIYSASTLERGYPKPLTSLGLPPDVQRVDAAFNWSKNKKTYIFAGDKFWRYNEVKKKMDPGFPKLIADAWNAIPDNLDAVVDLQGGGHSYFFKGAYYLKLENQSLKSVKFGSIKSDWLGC
Chain of Matrix metalloproteinase-9 (P14780 whole entry): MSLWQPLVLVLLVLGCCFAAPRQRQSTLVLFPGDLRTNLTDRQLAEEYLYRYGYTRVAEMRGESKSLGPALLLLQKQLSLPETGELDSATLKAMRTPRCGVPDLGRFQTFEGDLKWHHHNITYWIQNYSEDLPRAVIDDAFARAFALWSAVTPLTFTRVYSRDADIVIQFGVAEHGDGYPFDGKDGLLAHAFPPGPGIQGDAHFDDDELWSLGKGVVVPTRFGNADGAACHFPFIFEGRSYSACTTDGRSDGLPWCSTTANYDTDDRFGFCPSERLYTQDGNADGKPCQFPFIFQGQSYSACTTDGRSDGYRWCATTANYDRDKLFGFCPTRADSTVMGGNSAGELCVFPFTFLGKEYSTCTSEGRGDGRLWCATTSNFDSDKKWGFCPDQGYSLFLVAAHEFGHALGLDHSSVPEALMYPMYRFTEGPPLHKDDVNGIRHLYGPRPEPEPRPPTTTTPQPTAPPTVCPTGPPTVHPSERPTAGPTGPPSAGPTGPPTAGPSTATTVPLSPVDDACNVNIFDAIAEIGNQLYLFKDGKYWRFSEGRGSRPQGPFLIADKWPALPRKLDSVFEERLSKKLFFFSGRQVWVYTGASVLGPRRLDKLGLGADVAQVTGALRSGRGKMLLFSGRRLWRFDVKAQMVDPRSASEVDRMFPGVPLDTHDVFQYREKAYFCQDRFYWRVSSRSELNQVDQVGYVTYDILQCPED
Chain of Stromelysin-1 (P08254 whole entry): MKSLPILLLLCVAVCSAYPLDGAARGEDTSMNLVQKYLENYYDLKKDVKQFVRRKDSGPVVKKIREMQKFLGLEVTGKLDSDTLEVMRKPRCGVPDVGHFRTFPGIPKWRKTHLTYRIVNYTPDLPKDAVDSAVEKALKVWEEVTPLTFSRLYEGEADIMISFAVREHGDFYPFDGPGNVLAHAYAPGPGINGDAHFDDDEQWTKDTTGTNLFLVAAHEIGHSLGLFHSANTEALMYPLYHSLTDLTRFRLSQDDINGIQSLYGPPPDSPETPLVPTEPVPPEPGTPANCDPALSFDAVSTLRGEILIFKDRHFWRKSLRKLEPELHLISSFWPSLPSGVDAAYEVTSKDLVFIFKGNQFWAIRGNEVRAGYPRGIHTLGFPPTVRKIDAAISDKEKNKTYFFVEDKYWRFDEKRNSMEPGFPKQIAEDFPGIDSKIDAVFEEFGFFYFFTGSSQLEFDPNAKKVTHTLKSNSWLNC

| Structure (SMILES) | IC50 [1] | IC50 [2] | IC50 [3] | IC50 [4] | AUC [5] | concentration at 24 h [6] | half-life [7] | AUC [8] | IC50 [9] | Tmax [10] | Cmax [11] | IC50 [12] |
| --- | --- | --- | --- | --- | --- | --- | --- | --- | --- | --- | --- | --- |
| CC(C)[C@@H](NS(=O)(=O)c1ccc(-c2ccc(C#N)cc2)cc1)C(=O)O | 5 nM | 14000 nM | 3800 nM | 53 nM | 277 µg·h/mL | 4490 ng/mL | 12.8 h | 256 µg·h/mL | 7 nM | 1.33 h | 12200 ng/mL | 19000 nM |
| CC(C)[C@@H](NS(=O)(=O)c1ccc(-c2ccc(Br)cc2)cc1)C(=O)NO | 5 nM | 110 nM | 18 nM | 2 nM | 5.86 µg·h/mL | 10 ng/mL | 6.78 h | 5.73 µg·h/mL | 1 nM | 0.33 h | 5930 ng/mL | 140 nM |
| CC(C)[C@H](NS(=O)(=O)c1ccc(-c2ccc(C#N)cc2)cc1)C(=O)O | 6 nM | 18000 nM | 59000 nM | 37 nM | 363 µg·h/mL | 5480 ng/mL | 12.5 h | 289 µg·h/mL | 33 nM | 2.67 h | 17100 ng/mL | 7000 nM |
| CC(C)[C@H](NS(=O)(=O)c1ccc(-c2ccc(Br)cc2F)cc1)C(=O)O | 16 nM | 3600 nM | 4900 nM | 7 nM | 4040 µg·h/mL | 21300 ng/mL | 117 h | 1360 µg·h/mL | 5 nM | 1.88 h | 28500 ng/mL | 2100 nM |
